The list is not random: actives were taken first. Their share in the collection is about 4.9%.
STAT1 blocker – STAT1 signaling inhibition | NIH 3T3 STAT1-luciferase reporter, IFN-gamma, luminescence | inhibition, % at 5.5 µM | 200,000 tested, 0.35% active;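 active = inhibition above a set limit, the mean inhibition across all tested compounds plus 3 SD, cut at about 34% in these data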;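 also: 0% = IFN-gamma with DMSO and 100% = IFN-gamma with 300 µM nifuroxazide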
APP 5'UTR act – activates APP 5'UTR luciferase reporter | activation, % at 2 µM | AID 1276 | 190,000 tested, 1% active | SH-SY5Y APP 5'UTR luciferase reporter, luminescence; zero percent = DMSO vehicle wells;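 active = activation above a set limit, based on mean plus 3 SD of controls, cut at about 140% in these data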
STAT3 blocker – inhibitors of IL-6 induced STAT3 signaling; U3A cells, IL-6 STAT3-luciferase reporter, luminescence; host cell line lacks STAT1; inhibition, % at 5.5 µM; 190,000 tested, 0.89% active;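 active = inhibition above the mean inhibition across all screened compounds plus 3 SD, cut at about 44% in these data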;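 also: 0% = DMSO only wells and 100% = 100 µM nifuroxazide control wells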
STAT1 activator – activators of IFN-gamma induced STAT1 signaling | NIH 3T3 STAT1-luciferase reporter, luminescence; 100% = IFN-gamma alone, no compound | activation (% of control), % at 5.5 µM | 200,000 tested, 2.6% active | AID 932;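 active = activation above the screen-wide mean activation plus 3 SD, cut at about 130% in these data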;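 also: raw ratio to IFN-gamma control signal so 100% means no change and 0% no light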
STAT3 activator – activators of IL-6 induced STAT3 signaling; U3A cells, IL-6 STAT3-luciferase reporter, luminescence; 100% = signal with IL-6 EC80 alone; activation (% of control), % at 5.6 µM; 190,000 tested, 0.91% active;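 active = activation above the screen-wide mean of compound activation plus 3 SD, cut at about 130% in these data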;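 also: 0% = background luminescence of wells with medium and substrate only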
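Test system: human U3A cells carrying STAT3-luciferase construct; control set: IL-6-only wells as 100% reference; timing: compound pre-incubation 1 h before IL-6, then 6 h stimulation at 37 °C; also added: IL-6 stimulus at 33 ng/mL final; evaluation: % activation versus median of IL-6-stimulated wells; detection: reporter luminescence signal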
NF-kB neuron act – compounds increasing NF-kB expression in human neuronal cells | NF-kB reporter expression; active compounds read high | fold change at 12.5 µM | 190,000 tested, 1.6% active | AID 1239; in the data active = fold change above about 3.3
* marks the source's active call; other numbers are inactive results; . = not tested or not shown.

SMILES	STAT1 blocker	APP 5'UTR act	STAT3 blocker	STAT1 activator	STAT3 activator	NF-kB neuron act
CCOC(=O)c1sc(NC(=O)c2ccccc2)cc1C	-49	117	15	145*	94	6.7*
S=c1[nH]nc(-c2ccc(Br)cc2)n1Cc1ccccc1	-8	-18	0	106	105	1
COCCCn1c(C)nnc1-c1cnn(-c2ccccc2)c1N	7	-16	4	93	98	0.93
CCOC(=O)N1CCC(NC(=O)c2cc3c(-c4cccc(OC)c4)nn(C)c3s2)CC1	-9	20	12	108	95	0.88
Cc1ccc(-c2nnn(CC(=O)Nc3nnc(C(C)C)s3)n2)cc1	0	4	10	100	93	1.3
O=C(/C=C/c1ccco1)N1CCc2ccccc21	12	250*	35	90	73	7.7*
Cn1cnc2cc(NC(=O)c3ccc(Cl)cc3)ccc21	-45	89	16	140*	91	5*
CNS(=O)(=O)c1cc(NC(C)=O)c(C)cc1C	-6	-1	3	106	99	1.3
Cc1cccc(-n2ncc3c(N4CCCc5ccccc54)ncnc32)c1	-44	46	-2	141*	99	2.8
Clc1ccc(-c2nnc(SCc3ccon3)o2)c(Cl)c1	-28	144*	35	141*	72	9.7*
CCOc1ccc(-c2noc(-c3cccnc3)n2)cc1OC	-29	4	10	127	94	1.1
COc1ccc(-n2nc(C(=O)NCC(=O)N3CCN(c4ccccn4)CC3)c3ccccc3c2=O)cc1OC	-17	1	4	115	102	1
Cc1ccc(-c2nc3ccccc3[nH]2)cc1NC(=O)c1ccc2c(c1)OCO2	0	6	14	100	94	0.46
Cc1cccc(C2c3[nH]c4ccccc4c3CCN2C(=O)c2ocnc2C)n1 (stereo unspecified)	11	14	-27	88	125	1.2
CC(C)c1ccc(NC(=O)c2cccnc2)cc1	-47	103	15	143*	89	2.7
O=C(Nc1ccccc1)n1cc(-c2ccccn2)c(N2CCOCC2)n1	0	8	-36	99	133*	1.9
COc1ccccc1NCCC(=O)OCC(=O)NC1CCCCCC1	8	17	0	92	100	1.4
CC(=O)c1cccc(NC(=S)NC(=O)C(C)C)c1	-6	-2	1	105	100	1.1
O=c1cc(-c2ccc3c(c2)OCCO3)oc2ccc(Cl)cc12	-46	214*	10	142*	94	7.2*
CCOC(=O)c1c(-c2ccccc2)csc1NC(=O)/C(C#N)=C/c1ccc(O)c(OC)c1	3	15	-4	97	99	0.47
COc1ccc(C(=O)Nc2nc3ccccc3[nH]2)cc1OC	-31	92	20	129*	85	2.4
COCCn1nnnc1C(CC(C)C)N1CCN(c2cccc(OC)c2)CC1 (stereo unspecified)	-4	-15	-7	105	112	5.8*
C#CCNC(=O)C1CCN(c2cc(C)nc(-c3ccccc3)n2)CC1	-6	20	9	106	96	1.1
O=c1sc2ccccc2n1CCCOc1ccccc1	-34	71	14	131*	91	2.8
CN=c1scc(-c2ccc(F)cc2)n1/N=C/c1ccc(O)c(O)c1	47*	-37	-4	55	104	0.96
SMILES	STAT1 blocker	APP 5'UTR act	STAT3 blocker	STAT1 activator	STAT3 activator	NF-kB neuron act
COc1ccc(NC(=O)/C(Cl)=C(/Cl)S(=O)(=O)Cc2ccc(C)cc2)cn1	-37	-86	-7	133*	111	0.17
Cc1nc2ccc([N+](=O)[O-])cc2nc1C	-1	5	12	100	93	1.4
O=C(NC1CCCCC1)C(=S)NCCc1ccccc1	-19	24	7	115	97	1.4
COc1ccc(-c2nnc(Nc3nc4c(OC)cccc4s3)o2)c(OC)c1	-10	39	-11	108	115	1.7
C=CCNc1nc(-c2ccc(O)c(C(N)=O)c2)cs1	-8	3	8	101	94	1.1
Nc1ccc(-c2nc3ccc(N)cc3[nH]2)cc1	-32	16	-11	127	114	.
CC(CNC(=S)Nc1cc(F)cc(F)c1)CSc1ccc(Cl)cc1 (stereo unspecified)	3	29	13	95	95	1
Cc1nn(-c2ccccc2)c2c1C(c1ccccc1)C(C#N)=C(N)O2 (stereo unspecified)	4	26	-22	96	122	1.1
CC1(C)CC(=O)C(C=Nc2ccc3c(c2)OCO3)=C(O)C1	-35	20	-11	132*	114	1.6
C=C(C)C1CC=C(C)/C(=N/NC(=O)c2ccccc2[N+](=O)[O-])C1 (stereo unspecified)	14	14	15	87	92	1.1
COc1cc(C=NCC2OCCc3ccccc32)cc(OC)c1 (stereo unspecified)	5	-3	-4	96	101	1.3
COc1ccc(Oc2nc(-c3ccccn3)ncc2OC)cc1	10	-7	26	91	79	1.1
Cc1cccc(C)c1NS(=O)(=O)c1ccc2c(c1)C(=O)c1ccccc1C2=O	-11	.	-4	110	103	1.3
COc1ccc(-c2nnnn2-c2ccc(F)cc2F)cc1	3	6	5	96	102	3.9*
COc1cccc(C(=O)N=c2sc3cc(S(C)(=O)=O)ccc3n2C)c1	-38	114	11	132*	93	1.1
O=C(NC(=S)N1CCCc2ccccc21)c1ccco1	-16	29	-45	115	135*	0.69
O=C(Nc1nc2ccccc2[nH]1)c1cc2ccccc2o1	-22	263*	26	121	80	5.5*
Cc1ccc(C(=O)N2CCN(c3ncnc4c(-c5ccccc5)nsc34)CC2)cc1	-2	0	-5	100	106	0.98
CNc1cc(CSc2ccc(Cl)cc2)nc(C)n1	-38	87	0	135*	106	2.4
Cc1ccccc1NCC(=O)N/N=C/c1c[nH]c2ccccc12	-10	-7	-2	107	105	0.87
CC(C)n1c(/C=C/c2ccccc2)nc2ccccc21	-14	51	9	113	91	1.4
C/C(=N\Nc1ccc(C(=O)O)cc1)c1ccc(-n2ccnc2)cc1	-43	102	0	138*	107	1
O=C(CCc1nnc(Cc2c[nH]c3ccccc23)o1)NC(C1CC1)C1CC1	2	-3	-18	98	121	1.1
O=C1SC(SC(=Nc2ccccc2)Nc2ccccc2)C(=O)N1c1ccccc1 (stereo unspecified)	-42	18	16	138*	93	1.9
COc1ccc(Cl)cc1C(=O)NC(C)C	-9	2	6	109	97	1.1

Source: PubChem BioAssay
